From PubChem BioAssay
An excerpt weighted towards active compounds, which were near 2.1% of everything screened.
Wee1 degr inh = human Wee1 degradation inhibition, primary screen; HeLa Luc-Wee1K328M stability, luciferase luminescence; 100% = proteasome inhibitor MG132 effect; reporter increase, % at 5 µM; 220,000 compounds, 1.2% hits;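 active = activation above the mean of all tested compounds plus 3 SD, set per screening run, cut at about 8.8% in these data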;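 note: cells exposed to compound for 20 h before luminescence read; 0% = DMSO alone and 100% = MG132 at 30 µM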
TNF necrop inh = TNF-alpha cell death inhibition in Jurkat FADD-/- cells; Jurkat FADD-/- TNF necroptosis rescue, ATP luminescence, 24 h; 0 = TNF only, 100 = no-TNF cells; activation (protection from cell death), % at 10 µM; 220,000 compounds, 0.068% hits; AID 463075;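 active = activation, meaning protection from cell death, of at least 50% relative to plate controls; inactive = activation below 50%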;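 note: necroptosis triggered by 40 ng/mL TNF-alpha added together with compound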
L929 necroptosis = blocks zVAD induced death of L929 cells | L929 zVAD necroptosis rescue, ATP luminescence, 24 h; with zVAD 60 µM | viability rescue, % at 10 µM | 220,000 compounds, 0.38% hits;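 active = activation, scaled between plate controls, above about 75%, limit read from the data; inactive = activation under that limit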;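 note: 0% = zVAD with DMSO and 100% = DMSO alone without zVAD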
Pf gamet viab = kills late stage P. falciparum gametocytes; P. falciparum stage V gametocytes, ATP luminescence, 24 h; inhibition, % at 10.9 µM; 150,000 compounds, 0.065% hits; AID 743093;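 active = inhibition above the mean plus 3 SD of compounds within the control limits, set per campaign, cut at about 38% in these data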;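 note: 0% = DMSO wells and 100% = medium only without gametocytes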
RBBP9 inhibitor = human RBBP9 hydrolase inhibition; recombinant RBBP9, FP-Rh probe fluorescence polarization; 220,000 compounds, 0.2% hits; O75884; AID 1515; inhibition, % at 7.94 µM;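 active = inhibition above the campaign mean of all tested compounds plus 3 SD, cut at about 14% in these data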;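 note: plate controls were DMSO wells with RBBP9 for no effect and wells lacking RBBP9 protein for full effect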
Target sequence (O75884 whole entry, looked up): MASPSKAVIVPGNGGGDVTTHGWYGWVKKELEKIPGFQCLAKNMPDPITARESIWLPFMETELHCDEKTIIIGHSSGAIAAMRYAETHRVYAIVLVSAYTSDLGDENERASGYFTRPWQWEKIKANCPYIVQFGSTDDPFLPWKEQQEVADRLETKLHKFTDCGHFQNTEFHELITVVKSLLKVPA
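Test system: recombinant human RBBP9. Quantity: 2.5 µM RBBP9 dispensing solution, before mixing. Detection: FP readout at 525/598 nm. Reagent: Serine-hydrolase probe FP-Rh, 375 nM pre-mixing. Measure: % inhibition. Control set: DMSO-treated enzyme wells and wells lacking RBBP9. Buffer or medium: Tris-NaCl-Pluronic buffer, pH 8.0. Times: preincubation 30 min plus labeling 45 min at 25 °C.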
Calpain2 inh = calpain II (pig) inhibition. 220,000 compounds, 0.37% hits. inhibition, % at 16 µM. purified calpain II, fluorogenic peptide substrate, 30 min;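 active = inhibition above about 50%, limit read from the data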
The depositor's hits bear a star; i = inactive; / = no result given.

SMILES	Wee1 degr inh	TNF necrop inh	L929 necroptosis	Pf gamet viab	RBBP9 inhibitor	Calpain2 inh
O=C(CSc1nc2ccccc2[nH]1)Nc1ccc(F)c(F)c1	-2.1	3.2	0.5	/	-12.2	39.0
Cc1cc2nc(-c3ccccn3)c(-c3ccccn3)nc2cc1C	9.3*	-6.4	-1.6	/	-6.3	-8.7
O=C(NCc1ccco1)C1CCN(C(=O)c2cc3sccc3n2Cc2ccc(Cl)cc2)CC1	3.4	-10.8	0.6	/	-15.3	56.6*
O=C(Nc1nccs1)c1cccc2ccccc12	/	/	/	0.9	/	/
Cc1sc2ncn(Cc3ccccc3F)c(=O)c2c1C	4.3	95.3*	1.2	-26.6	-7.4	11.3
O=C(CSCc1cnn(-c2ccccc2)c1-n1cccc1)NCc1ccccn1	-2.3	0.9	-1.2	-28.4	-1.8	-10.4
O=C(Nc1ccc(N2CCN(C(=O)c3ccco3)CC2)cc1)c1ccco1	-0.8	3.2	1.6	5.7	-3.0	-14.0
CN1CCN(C(=O)C2=C[C@@H](c3ccc(Br)cc3)C[C@@H](OCc3ccc(CO)cc3)O2)CC1	9.8*	2.0	0.1	/	2.8	-6.2
CCOc1ccccc1Nc1nnc(C)c(=O)[nH]1	-1.7	2.0	2.0	/	-5.9	-5.0
Cc1ccn(CC(C)C(=O)O)n1 (stereo not drawn)	9.6*	1.0	6.9	/	-7.5	-19.1
CCOC(=O)N1CCC2(CC1)C(C#N)=C(N)Oc1n[nH]c(CSc3ccc(C)cc3)c12	0.0	-1.7	1.0	/	-8.4	91.0*
Cc1ccc(C)c(NS(=O)(=O)c2cc(C(=O)N3CCCC3)ccc2Cl)c1	-4.5	-1.3	-0.9	8.2	1.4	-17.7
N#Cc1c(NC(=O)c2cccc(S(=O)(=O)Nc3ccc(C(=O)O)cc3)c2)sc2c1CCCC2	3.6	-1.1	0.3	-13.5	2.9	51.9*
N#C/C(=C/c1ccc([N+](=O)[O-])cc1)C(N)=O	10.9*	0.0	1.3	/	3.8	-1.4
Cc1ccn2cc(C(=O)Nc3ccc4c(c3)OCCO4)nc2c1	-0.2	-4.9	-0.1	/	-8.2	-13.4
O=C(c1ccc(COc2ccc3c(c2)CCC3)o1)N1CCN(c2ccccc2)CC1	-2.4	-1.1	1.0	-4.7	3.1	/
Cc1ccc(-c2nc3cc(NC(=O)C(C)C)ccc3o2)cc1C	1.0	0.7	0.5	11.6	-5.2	-266.6
CCCCOc1ccc(C(=O)N/C(=C\c2cccc([N+](=O)[O-])c2)C(=O)OCCC)cc1	-1.4	-1.4	0.5	1.4	-3.2	14.2
COc1ccc2[nH]c3c(c2c1)CCn1c-3nc2ccccc2c1=O	12.8*	0.7	3.4	/	-15.4	-19.6
CC1=C(C(=O)OCC2CCCO2)C(c2ccc(C)o2)C2=C(CC(c3ccc(N(C)C)cc3)CC2=O)N1 (stereo not drawn)	5.0	-2.6	-0.6	/	-5.1	99.3*
CCOc1ccc(N2C(=O)Nc3ccccc3C2(O)C(=O)NCc2ccc(C)cc2)cc1 (stereo not drawn)	11.6*	-1.2	4.2	/	-6.3	-9.3
Cc1cc(C(C)(C)C)oc1C(=O)N(CC(=O)NC1CCCC1)Cc1ccccc1Cl	0.6	-2.0	-0.3	-15.4	-4.7	50.5*
CN(C)S(=O)(=O)c1ccc(C(=O)OCCn2cnc3c2c(=O)n(C)c(=O)n3C)cc1	-4.2	0.3	0.7	21.0	-0.1	5.3
CCOc1cc(Br)c(C(C)NC(=O)c2cccnc2)cc1OCC (stereo not drawn)	/	/	/	-10.5	/	/
CCN(/N=C/C=C/c1ccccc1)c1cc(=O)n(C)c(=O)[nH]1	0.2	1.6	1.5	-52.7	-5.7	52.1*
SMILES	Wee1 degr inh	TNF necrop inh	L929 necroptosis	Pf gamet viab	RBBP9 inhibitor	Calpain2 inh
CC1=NN(C(=O)COc2cc(C)ccc2C(C)C)C(O)(c2ccccc2)C1 (stereo not drawn)	10.7*	-2.1	-0.4	-5.2	-3.4	19.9
COc1cc(OC)nc(Oc2ccccc2C(=O)Oc2cccc(C)c2)n1	-1.3	-1.4	-0.4	/	-2.2	32.8
CCOc1cc(CNn2cnnc2SCC(=O)NC(C)(C)C)ccc1OCC(=O)NC(C)(C)C	-1.1	0.5	-0.2	-3.5	6.0	-0.1
O=C(Cc1ccccc1)Nc1ncnc2c1C(c1ccccc1)c1c(ccc3ccccc13)O2 (stereo not drawn)	/	/	/	-57.2	/	/
CCc1cccc(CC)c1NC(=O)CSc1nnc(CCC(=O)O)c(=O)[nH]1	9.5*	0.6	1.6	18.6	-10.2	-2.0
Cc1ccc(NC(=O)c2sc3nc(CCl)[nH]c(=O)c3c2C)c(C)c1	16.2*	0.0	5.3	18.6	1.1	3.8
COc1cc2c(-c3ccc4[nH]ccc4c3)c(-c3ccc(C#N)cc3)oc(=O)c2cc1OC	/	/	/	0.5	/	/
Cc1ccc2nc(=O)c(NNc3ccccc3)cnc2c1	4.4	0.4	/	/	-7.1	33.6
Cc1ccc(C(=O)NCCOC23CC4CC(CC(C4)C2)C3)cc1	-1.1	1.3	0.2	18.0	-9.4	-0.3
Cc1cc2nccc(-c3cccnc3)n2n1	-4.7	0.7	4.2	10.5	3.4	-18.2
Cc1cccn2c(=O)c(/C=N/O)c(NCc3ccccc3)nc12	6.2	-3.4	0.7	-22.5	-6.7	-8.8
CC(C)Cn1c(-c2csc(C(C)C)c2)n[nH]c1=S	-1.4	0.1	0.1	-5.5	0.0	54.1*
COc1ccc(Cl)cc1C(=O)CSc1nnnn1C1CCCCC1	0.3	1.3	-0.1	42.9*	0.5	10.5
c1ccc(N2CCN(c3nnnn3-c3ccccc3)CC2)cc1	9.4*	0.2	-1.8	/	0.3	16.5
COc1cc(-c2nc3ccccn3c2/N=C/c2cccc(OC)c2O)ccc1O	2.5	-0.5	0.3	25.1	-6.3	i
Cn1cc(CN2CCC(CO)CC2)c(-c2ccc(Oc3ccccc3)cc2)n1	-4.2	2.8	0.7	4.6	-4.9	-1.0
Cc1ccc(NC(=O)CC2S/C(=N/N=C/c3c[nH]c4ccccc34)NC2=O)cc1 (stereo not drawn)	9.7*	2.0	0.4	0.0	-0.2	-2.0
COc1cc(OC)nc(/N=C/N(C)C)n1	32.5*	-1.3	0.0	-15.8	8.1	-10.3
O=[N+]([O-])c1cc(C(F)(F)F)ccc1NCCc1c[nH]c2ccc(O)cc12	2.6	-15.8	-0.3	/	-3.6	52.4*
Cc1ccc(C(=O)COC(=O)c2ccc(O)cc2)cc1	10.4*	-0.7	9.9	-12.8	-1.1	-12.5
CCC(C)c1ccc(NC(=S)NC(C)C2CCCO2)cc1 (stereo not drawn)	-0.5	-3.3	-0.3	-0.3	5.1	16.0
CC(C)(C)NC(=O)NC(=O)COc1ccc(Br)cc1Br	9.8*	5.1	5.4	/	-4.6	18.6
CC(=O)Nc1ccc(S(=O)(=O)Nc2nc3ccccc3s2)cc1	0.9	-0.2	0.0	/	-7.6	-16.9
COc1cc(NC(=O)c2cc3sccc3n2C)cc(OC)c1	9.0*	-7.6	1.4	/	-5.5	-58.8
